Source: ChEMBL document CHEMBL1146037, “Design and discovery of a novel dipeptidyl-peptidase IV (CD26)-based prodrug approach” (J Med Chem, 2006)
pEC50, pIC50: −log10 of the molar value. The source made the active and inactive calls. The rule behind the calls is not given here.

System: MT4
Test: Antiviral activity against HIV2 assessed as inhibition of HIV2-induced cytopathicity in MT4 cells
Format: functional, cell-based
Settings: not given
Procedure, shortened: (§1)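 CEM and MT-4 cell cultures infected with HIV-1 or HIV-2, with compounds diluted into culture medium from DMSO stocks. Antiviral activity is read at day 4 post-infection and reported as EC50.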

Structure (SMILES)	Activity
Cc1cn(C2OC(CO[Si](C)(C)C(C)(C)C)C3(OS(=O)(=O)C=C3N)C2O[Si](C)(C)C(C)(C)C)c(=O)n(CCCNC(=O)[C@@H]2CCCN2C(=O)[C@@H](N)Cc2ccccc2)c1=O (stereo partly specified)	inactive
Cc1cn(C2OC(CO[Si](C)(C)C(C)(C)C)C3(OS(=O)(=O)C=C3N)C2O[Si](C)(C)C(C)(C)C)c(=O)n(CCCNC(=O)[C@@H]2CCCN2C(=O)[C@@H](N)CCC(=O)O)c1=O (stereo partly specified)	inactive
Cc1cn(C2OC(CO[Si](C)(C)C(C)(C)C)C3(OS(=O)(=O)C=C3N)C2O[Si](C)(C)C(C)(C)C)c(=O)n(CCCNC(=O)[C@@H]2CCCN2C(=O)CN)c1=O (stereo partly specified)	inactive

Molecular target: T1, Dipeptidyl peptidase 4 (Homo sapiens, UniProt P27487)
Test: Conversion of prodrug to parent drug NAP-TSAO-T catalyzed by CD26 after 24 hrs
Format: ADME
Set-up: concentration or dose not given beside the values
Settings: not given

T1 sequence (P27487 whole entry): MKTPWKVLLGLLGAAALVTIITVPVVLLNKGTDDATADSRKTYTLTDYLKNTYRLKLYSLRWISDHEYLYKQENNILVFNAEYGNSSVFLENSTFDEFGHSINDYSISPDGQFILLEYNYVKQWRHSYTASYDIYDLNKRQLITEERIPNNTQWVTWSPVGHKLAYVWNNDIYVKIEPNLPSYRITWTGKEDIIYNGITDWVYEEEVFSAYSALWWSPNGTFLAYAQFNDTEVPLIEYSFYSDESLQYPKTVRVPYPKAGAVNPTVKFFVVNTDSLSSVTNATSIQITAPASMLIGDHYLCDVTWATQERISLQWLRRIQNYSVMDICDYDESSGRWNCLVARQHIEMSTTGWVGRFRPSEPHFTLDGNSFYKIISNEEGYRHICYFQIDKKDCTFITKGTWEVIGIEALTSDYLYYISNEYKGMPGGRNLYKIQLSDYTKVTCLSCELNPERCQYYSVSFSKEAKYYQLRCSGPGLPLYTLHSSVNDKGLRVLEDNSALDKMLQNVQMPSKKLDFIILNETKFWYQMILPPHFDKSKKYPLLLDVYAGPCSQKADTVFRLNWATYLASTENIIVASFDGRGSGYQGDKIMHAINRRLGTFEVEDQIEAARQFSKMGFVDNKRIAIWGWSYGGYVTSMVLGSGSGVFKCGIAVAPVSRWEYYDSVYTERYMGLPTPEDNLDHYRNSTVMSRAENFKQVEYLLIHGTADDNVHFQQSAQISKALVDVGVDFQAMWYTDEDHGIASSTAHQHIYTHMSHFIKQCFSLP

Structure (SMILES)	Activity [%]
Cc1cn(C2OC(CO[Si](C)(C)C(C)(C)C)C3(OS(=O)(=O)C=C3N)C2O[Si](C)(C)C(C)(C)C)c(=O)n(CCCNC(=O)[C@@H]2CCCN2C(=O)[C@@H](N)Cc2ccccc2)c1=O (stereo partly specified)	58
Cc1cn(C2OC(CO[Si](C)(C)C(C)(C)C)C3(OS(=O)(=O)C=C3N)C2O[Si](C)(C)C(C)(C)C)c(=O)n(CCCNC(=O)[C@@H]2CCCN2C(=O)[C@@H](N)CCC(=O)O)c1=O (stereo partly specified)	92
Cc1cn(C2OC(CO[Si](C)(C)C(C)(C)C)C3(OS(=O)(=O)C=C3N)C2O[Si](C)(C)C(C)(C)C)c(=O)n(CCCNC(=O)[C@@H]2CCCN2C(=O)CN)c1=O (stereo partly specified)	58

System: MT4
Test: Antiviral activity against HIV1 assessed as inhibition of HIV1-induced cytopathicity in MT4 cells
Format: functional, cell-based
Settings: Homo sapiens
Procedure, shortened: as §1

Structure (SMILES)	pEC50
Cc1cn(C2OC(CO[Si](C)(C)C(C)(C)C)C3(OS(=O)(=O)C=C3N)C2O[Si](C)(C)C(C)(C)C)c(=O)n(CCCNC(=O)[C@@H]2CCCN2C(=O)[C@@H](N)Cc2ccccc2)c1=O (stereo partly specified)	6.70
Cc1cn(C2OC(CO[Si](C)(C)C(C)(C)C)C3(OS(=O)(=O)C=C3N)C2O[Si](C)(C)C(C)(C)C)c(=O)n(CCCNC(=O)[C@@H]2CCCN2C(=O)[C@@H](N)CCC(=O)O)c1=O (stereo partly specified)	6.31
Cc1cn(C2OC(CO[Si](C)(C)C(C)(C)C)C3(OS(=O)(=O)C=C3N)C2O[Si](C)(C)C(C)(C)C)c(=O)n(CCCNC(=O)[C@@H]2CCCN2C(=O)CN)c1=O (stereo partly specified)	6.41

Molecular target: T1, Dipeptidyl peptidase 4
Test: Conversion of prodrug to parent drug NAP-TSAO-T catalyzed by CD26 after 1 hr
Format: ADME
Set-up: concentration or dose not given beside the values
Settings: not given

Structure (SMILES)	Activity [%]
Cc1cn(C2OC(CO[Si](C)(C)C(C)(C)C)C3(OS(=O)(=O)C=C3N)C2O[Si](C)(C)C(C)(C)C)c(=O)n(CCCNC(=O)[C@@H]2CCCN2C(=O)CN)c1=O (stereo partly specified)	5

Molecular target: T1, Dipeptidyl peptidase 4
Test: Conversion of prodrug to parent drug NAP-TSAO-T catalyzed by CD26 after 4 hrs
Format: ADME
Set-up: concentration or dose not given beside the values
Settings: not given

Structure (SMILES)	Activity [%]
Cc1cn(C2OC(CO[Si](C)(C)C(C)(C)C)C3(OS(=O)(=O)C=C3N)C2O[Si](C)(C)C(C)(C)C)c(=O)n(CCCNC(=O)[C@@H]2CCCN2C(=O)[C@@H](N)Cc2ccccc2)c1=O (stereo partly specified)	37
Cc1cn(C2OC(CO[Si](C)(C)C(C)(C)C)C3(OS(=O)(=O)C=C3N)C2O[Si](C)(C)C(C)(C)C)c(=O)n(CCCNC(=O)[C@@H]2CCCN2C(=O)[C@@H](N)CCC(=O)O)c1=O (stereo partly specified)	48
Cc1cn(C2OC(CO[Si](C)(C)C(C)(C)C)C3(OS(=O)(=O)C=C3N)C2O[Si](C)(C)C(C)(C)C)c(=O)n(CCCNC(=O)[C@@H]2CCCN2C(=O)CN)c1=O (stereo partly specified)	20

System: CCRF-CEM
Test: Antiproliferative activity against human CEM cell line
Format: functional
Settings: not given
Procedure, shortened: (§2)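 Cytostatic assay: compounds made up as DMSO stocks and diluted in culture medium. CC50 is the concentration that inhibits MT-4 or CEM cell proliferation by 50%.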

Structure (SMILES)	CC50 [µM]
Cc1cn(C2OC(CO[Si](C)(C)C(C)(C)C)C3(OS(=O)(=O)C=C3N)C2O[Si](C)(C)C(C)(C)C)c(=O)n(CCCNC(=O)[C@@H]2CCCN2C(=O)[C@@H](N)Cc2ccccc2)c1=O (stereo partly specified)	14
Cc1cn(C2OC(CO[Si](C)(C)C(C)(C)C)C3(OS(=O)(=O)C=C3N)C2O[Si](C)(C)C(C)(C)C)c(=O)n(CCCNC(=O)[C@@H]2CCCN2C(=O)[C@@H](N)CCC(=O)O)c1=O (stereo partly specified)	30
Cc1cn(C2OC(CO[Si](C)(C)C(C)(C)C)C3(OS(=O)(=O)C=C3N)C2O[Si](C)(C)C(C)(C)C)c(=O)n(CCCNC(=O)[C@@H]2CCCN2C(=O)CN)c1=O (stereo partly specified)	51

System: CCRF-CEM
Test: Antiviral activity against HIV1 assessed as inhibition of HIV1-induced cytopathicity in CEM cells
Format: functional, cell-based
Settings: Homo sapiens
Procedure, shortened: as §1

Structure (SMILES)	pEC50
Cc1cn(C2OC(CO[Si](C)(C)C(C)(C)C)C3(OS(=O)(=O)C=C3N)C2O[Si](C)(C)C(C)(C)C)c(=O)n(CCCNC(=O)[C@@H]2CCCN2C(=O)[C@@H](N)Cc2ccccc2)c1=O (stereo partly specified)	7.00
Cc1cn(C2OC(CO[Si](C)(C)C(C)(C)C)C3(OS(=O)(=O)C=C3N)C2O[Si](C)(C)C(C)(C)C)c(=O)n(CCCNC(=O)[C@@H]2CCCN2C(=O)[C@@H](N)CCC(=O)O)c1=O (stereo partly specified)	6.59
Cc1cn(C2OC(CO[Si](C)(C)C(C)(C)C)C3(OS(=O)(=O)C=C3N)C2O[Si](C)(C)C(C)(C)C)c(=O)n(CCCNC(=O)[C@@H]2CCCN2C(=O)CN)c1=O (stereo partly specified)	6.70

Molecular target: Human immunodeficiency virus type 1 reverse transcriptase (Human immunodeficiency virus 1, UniProt Q72547)
Test: Inhibition of recombinant HIV1 reverse transcriptase
Settings: not given

Structure (SMILES)	pIC50
Cc1cn(C2OC(CO[Si](C)(C)C(C)(C)C)C3(OS(=O)(=O)C=C3N)C2O[Si](C)(C)C(C)(C)C)c(=O)n(CCCNC(=O)[C@@H]2CCCN2C(=O)CN)c1=O (stereo partly specified)	4.89

System: MT4
Test: Antiproliferative activity against human MT4 cell line
Format: functional
Settings: not given
Procedure, shortened: as §2

Structure (SMILES)	CC50 [µM]
Cc1cn(C2OC(CO[Si](C)(C)C(C)(C)C)C3(OS(=O)(=O)C=C3N)C2O[Si](C)(C)C(C)(C)C)c(=O)n(CCCNC(=O)[C@@H]2CCCN2C(=O)[C@@H](N)Cc2ccccc2)c1=O (stereo partly specified)	19
Cc1cn(C2OC(CO[Si](C)(C)C(C)(C)C)C3(OS(=O)(=O)C=C3N)C2O[Si](C)(C)C(C)(C)C)c(=O)n(CCCNC(=O)[C@@H]2CCCN2C(=O)[C@@H](N)CCC(=O)O)c1=O (stereo partly specified)	64
Cc1cn(C2OC(CO[Si](C)(C)C(C)(C)C)C3(OS(=O)(=O)C=C3N)C2O[Si](C)(C)C(C)(C)C)c(=O)n(CCCNC(=O)[C@@H]2CCCN2C(=O)CN)c1=O (stereo partly specified)	13

System: CCRF-CEM
Test: Antiviral activity against HIV2 assessed as inhibition of HIV2-induced cytopathicity in CEM cells
Format: functional, cell-based
Settings: not given
Procedure, shortened: as §1

Structure (SMILES)	Activity
Cc1cn(C2OC(CO[Si](C)(C)C(C)(C)C)C3(OS(=O)(=O)C=C3N)C2O[Si](C)(C)C(C)(C)C)c(=O)n(CCCNC(=O)[C@@H]2CCCN2C(=O)[C@@H](N)Cc2ccccc2)c1=O (stereo partly specified)	inactive
Cc1cn(C2OC(CO[Si](C)(C)C(C)(C)C)C3(OS(=O)(=O)C=C3N)C2O[Si](C)(C)C(C)(C)C)c(=O)n(CCCNC(=O)[C@@H]2CCCN2C(=O)[C@@H](N)CCC(=O)O)c1=O (stereo partly specified)	inactive
Cc1cn(C2OC(CO[Si](C)(C)C(C)(C)C)C3(OS(=O)(=O)C=C3N)C2O[Si](C)(C)C(C)(C)C)c(=O)n(CCCNC(=O)[C@@H]2CCCN2C(=O)CN)c1=O (stereo partly specified)	inactive
